Activity calls are given as the source filed them. The rule behind the calls is not given here.
How the values were obtained:
HSC-T6 [1] = test: Effect on Smad2/3 expression in rat HSC-T6 cells at 1 to 4 uM after 1 hr by Western blot analysis; format: functional, cell-based
Outline: (§1)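 Serum-starved cells (24 h, no FBS) preincubated 2 h with compound at 1, 2 or 4 μM, DMSO or 10 μM SB431542. Then exposed to TGF-β1 at 10 ng/mL final for 1 h. Lysates (30 μg) immunoblotted for phospho-Smad2/3 and Smad7; membranes reprobed for total Smad2/3 and β-actin for loading.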

[2] = target: T1, Mothers against decapentaplegic homolog 2/homolog 3 (Homo sapiens) (UniProt P84022+Q15796); test: Inhibition of TGF-beta1-induced Smad2/3 phosphorylation in human LX-2 cells after 1 hr by Western blot analysis; format: cell-based; outline: as §1
T1 sequence (P84022 whole entry, looked up): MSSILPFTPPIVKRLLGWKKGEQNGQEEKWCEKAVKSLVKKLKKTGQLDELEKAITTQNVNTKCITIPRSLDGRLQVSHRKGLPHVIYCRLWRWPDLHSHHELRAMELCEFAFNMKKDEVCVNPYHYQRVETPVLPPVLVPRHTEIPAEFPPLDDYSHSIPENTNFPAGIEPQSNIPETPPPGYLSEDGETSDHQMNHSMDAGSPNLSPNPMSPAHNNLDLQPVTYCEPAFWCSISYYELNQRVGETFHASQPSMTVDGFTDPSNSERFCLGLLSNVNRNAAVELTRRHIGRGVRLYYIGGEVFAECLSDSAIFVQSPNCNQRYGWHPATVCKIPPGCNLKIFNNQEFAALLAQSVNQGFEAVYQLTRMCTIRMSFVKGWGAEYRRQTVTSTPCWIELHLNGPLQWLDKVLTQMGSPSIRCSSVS
T1 sequence (Q15796 whole entry, looked up): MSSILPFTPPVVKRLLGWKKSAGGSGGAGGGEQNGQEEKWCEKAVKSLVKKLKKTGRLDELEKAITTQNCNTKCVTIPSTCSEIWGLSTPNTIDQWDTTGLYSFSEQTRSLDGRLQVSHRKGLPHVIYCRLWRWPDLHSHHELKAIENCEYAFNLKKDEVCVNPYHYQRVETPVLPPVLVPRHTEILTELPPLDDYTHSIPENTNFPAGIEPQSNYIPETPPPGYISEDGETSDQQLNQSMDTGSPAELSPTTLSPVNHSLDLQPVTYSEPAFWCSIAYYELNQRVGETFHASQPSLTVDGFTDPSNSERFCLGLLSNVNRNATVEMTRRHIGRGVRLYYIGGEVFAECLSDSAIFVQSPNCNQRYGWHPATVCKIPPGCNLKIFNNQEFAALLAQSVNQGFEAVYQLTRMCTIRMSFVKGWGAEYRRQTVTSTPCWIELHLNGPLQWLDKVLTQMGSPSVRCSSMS

HSC-T6 [3] = test: Inhibition of TGF-beta-induced alpha-SMA expression in rat HSC-T6 cells at 1 to 4 uM after 48 hrs by Western blot analysis; format: functional, cell-based
Outline: (§2)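 Cells at 70% confluence serum-starved 24 h (passages 18–25). Preincubated 2 h with compound (1, 2 or 4 μM), DMSO vehicle or 10 μM SB431542, then 10 ng/mL human recombinant TGF-β1 added without wash for 48 h. Whole-cell lysates (30 μg protein) run on SDS-PAGE and immunoblotted with β-actin as loading control.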

LX2 [4] = test: Inhibition of TGF-beta1-induced decrease of Smad7 expression in human LX2 cells after 1 hr by Western blot analysis; format: functional, cell-based; outline: as §1
LX2 [5] = test: Effect on Smad2/3 expression in human LX2 cells at 1 to 4 uM after 1 hr by Western blot analysis; format: functional, cell-based; outline: as §1
LX2 [6] = test: Inhibition of TGF-beta-induced CTGF expression in human LX2 cells after 48 hrs by Western blot analysis; format: functional, cell-based
[7] = Cytotoxicity against human L02 cells at up to 4 uM after 48 hrs by MTT assay; format: cell-based; details: l02, 48 h
Outline: (§3)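 MTT (5 mg/mL stock) added for 4 h at 37 °C. Formazan dissolved in DMSO, OD read at 570 nm. Viability given as % of control; mean ± SEM of three independent experiments.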

LX2 [8] = test: Inhibition of TGF-beta-induced vimentin expression in human LX2 cells at 1 to 4 uM after 48 hrs by Western blot analysis; format: functional, cell-based; outline: as §2
[9] = Cytotoxicity against rat HSC-T6 cells at up to 4 uM after 48 hrs by MTT assay; format: cell-based; details: hsc-t6, 48 h; outline: as §3
HSC-T6 [10] = test: Inhibition of TGF-beta1-induced decrease of Smad7 expression in rat HSC-T6 cells after 1 hr by Western blot analysis; format: functional, cell-based; outline: as §1
HSC-T6 [11] = test: Inhibition of TGF-beta-induced type-1 collagen expression in rat HSC-T6 cells after 48 hrs by Western blot analysis; format: functional, cell-based; outline: as §2
HSC-T6 [12] = test: Inhibition of TGF-beta-induced vimentin expression in rat HSC-T6 cells at 1 to 4 uM after 48 hrs by Western blot analysis; format: functional, cell-based; outline: as §2
[13] = Cytotoxicity against human LX2 cells at up to 4 uM after 48 hrs by MTT assay; format: cell-based; details: lx2, 48 h; outline: as §3
LX2 [14] = test: Inhibition of TGF-beta-induced alpha-SMA expression in human LX2 cells at 1 to 4 uM after 48 hrs by Western blot analysis; format: functional, cell-based; outline: as §2
LX2 [15] = test: Inhibition of TGF-beta-induced type-1 collagen expression in human LX2 cells after 48 hrs by Western blot analysis; format: functional, cell-based; outline: as §2
[16] = target: T2, Mothers against decapentaplegic homolog 2/homolog 3 (Rattus norvegicus) (UniProt O70436+P84025); test: Inhibition of TGF-beta1-induced Smad2/3 phosphorylation in rat HSC-T6 cells after 1 hr by Western blot analysis; format: cell-based; outline: as §1
T2 sequence (O70436 whole entry, looked up): as the sequence (Q15796 whole entry, looked up) above, with P90A, I93V, N154S counted along it
T2 sequence (P84025 whole entry, looked up): as the sequence (P84022 whole entry, looked up) above

HSC-T6 [17] = test: Inhibition of TGF-beta-induced CTGF expression in rat HSC-T6 cells after 48 hrs by Western blot analysis; format: functional, cell-based
HSC-T6 [18] = test: Inhibition of TGF-beta-induced vimentin expression in rat HSC-T6 cells at 10 uM after 48 hrs by Western blot analysis; format: functional, cell-based
Outline: (§4)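 Rat HSC-T6 (RPMI 1640) or human LX-2 (DMEM) cells, passages 18-25, at 70% confluence were serum-deprived for 24 h. After 2 h pretreatment with agent or DMSO vehicle, TGF-β1 was added without washing at a final 10 ng/mL for 48 h. Whole-cell lysates (30 μg) were blotted for vimentin, with β-actin as the loading control.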

LX2 [19] = test: Inhibition of TGF-beta-induced vimentin expression in human LX2 cells at 10 uM after 48 hrs by Western blot analysis; format: functional, cell-based; outline: as §4
[20] = target: T1, Mothers against decapentaplegic homolog 2/homolog 3 (Homo sapiens); test: Inhibition of TGF-beta1-induced Smad2/3 phosphorylation in human LX2 cells at 10 uM after 1 hr by Western blot analysis; format: cell-based
Outline: (§5)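 HSC-T6 (rat; RPMI 1640) or LX-2 (human; DMEM) cells with 10% FBS, passages 18-25, were grown to 70% confluence and serum-starved 24 h. They were preincubated 2 h with test agent or DMSO, then exposed to TGF-β1 at a final 10 ng/mL for 1 h. Blots of 30 μg lysate were probed for phospho-Smad2/3 and Smad7, then reprobed for total Smad2/3 and β-actin.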

[21] = target: T2, Mothers against decapentaplegic homolog 2/homolog 3 (Rattus norvegicus); test: Inhibition of TGF-beta1-induced Smad2/3 phosphorylation in rat HSC-T6 cells at 10 uM after 1 hr by Western blot analysis; format: cell-based; outline: as §5
HSC-T6 [22] = test: Inhibition of TGF-beta1-induced decrease of Smad7 expression in rat HSC-T6 cells at 10 uM after 1 hr by Western blot analysis; format: functional, cell-based; outline: as §5
HSC-T6 [23] = test: Effect on Smad2/3 expression in rat HSC-T6 cells at 10 uM after 1 hr by Western blot analysis; format: functional, cell-based; outline: as §5
LX2 [24] = test: Inhibition of TGF-beta1-induced decrease of Smad7 expression in human LX2 cells at 10 uM after 1 hr by Western blot analysis; format: functional, cell-based; outline: as §5
LX2 [25] = test: Effect on Smad2/3 expression in human LX2 cells at 10 uM after 1 hr by Western blot analysis; format: functional, cell-based; outline: as §5

Structure (SMILES): CC/C=C/C=C/[C@@]1(C)OC([C@H]2[C@@H](C)C(=O)c3cc(OC)c(O)c(O)c3[C@@]2(C)O)=C(C(=O)OC)C1=O
- Activity (HSC-T6 [1]): inactive
- inhibition [2]: Dose-dependent effect
- inhibition (HSC-T6 [3]): Active
- inhibition (LX2 [4]): Dose-dependent effect
- Activity (LX2 [5]): inactive
- inhibition (LX2 [6]): Dose-dependent effect
- Activity [7]: Non-toxic
- inhibition (LX2 [8]): Active
- Activity [9]: Non-toxic
- inhibition (HSC-T6 [10]): Dose-dependent effect
- inhibition (HSC-T6 [11]): Dose-dependent effect
- inhibition (HSC-T6 [12]): Active
- Activity [13]: Non-toxic
- inhibition (LX2 [14]): Active
- inhibition (LX2 [15]): Dose-dependent effect
- inhibition [16]: Dose-dependent effect
- inhibition (HSC-T6 [17]): Dose-dependent effect

Structure (SMILES): NC(=O)c1ccc(-c2nc(-c3ccccn3)c(-c3ccc4c(c3)OCO4)[nH]2)cc1
- inhibition (HSC-T6 [18]): Active
- inhibition (LX2 [19]): Active
- inhibition [20]: Dose-dependent effect
- inhibition [21]: Dose-dependent effect
- inhibition (HSC-T6 [22]): Dose-dependent effect
- Activity (HSC-T6 [23]): inactive
- inhibition (LX2 [24]): Dose-dependent effect
- Activity (LX2 [25]): inactive

— ChEMBL document CHEMBL3785059, “LC-MS-Guided Isolation of Penicilfuranone A: A New Antifibrotic Furancarboxylic Acid from the Plant Endophytic Fungus Penicillium sp. sh18” (J Nat Prod, 2016)
